Activity calls are given as the source filed them. The rule behind the calls is not given here.
What was measured:
HeLa = test: Antiproliferative activity against human Hela cells after 48 hrs by MTT assay; assay type: functional, cell-based
Summary of the method: (§1)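 Cells seeded at 5.0×10^3 per well, pre-incubated 12 h at 37 °C, 5% CO2, then exposed to compounds for 48 h; DMSO-only control. MTT (2.5 mg/mL) added for 4 h, formazan dissolved in DMSO, absorbance at 570 nm. Each dose tested in triplicate; IC50 from percentage survival relative to negative control.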

[1] = Binding affinity to 5'-biotin labeled c-myc promoter i-motif DNA Py33 (unknown origin) by surface plasmon resonance method
Summary of the method: (§2)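 SPR: 5'-biotin DNA diluted to 1 μM and captured (1000 RU) on a sensor chip, with a blank cell as reference. Running buffers: Py33 in 20 mM MES pH 5.8, 100 mM KCl, 0.05% Tween-20; Pu27 and duplex in 50 mM Tris-HCl pH 7.4, 100 mM KCl. Six ligand concentrations serially diluted from DMSO stock. Association 260 s, dissociation 300 s at 25 °C; NaOH regeneration; blank sensorgrams subtracted.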

Huh-7 = test: Antiproliferative activity against human Huh-7 cells after 48 hrs by MTT assay; assay type: functional, cell-based; conditions: Huh-7, 48 h; summary of the method: as §1
U2OS = test: Antiproliferative activity against human U2OS cells after 48 hrs by MTT assay; assay type: functional, cell-based; summary of the method: as §1
Quadruplex DNA [2] = test: Stabilization of 5'-FAM/3'-TAMRA labeled c-myc promoter G-quadruplex DNA FPu22T (unknown origin) assessed as change in melting temperature at 1 uM by FRET assay (reference value: 66.5 degreeC); assay type: nucleic-acid assay
Summary of the method: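 FRET melting of dual FAM/TAMRA-labelled FPu22T annealed in 10 mM Tris-HCl pH 7.4 with KCl. Final 0.2 µM DNA with or without ligand. Excitation 470 nm, emission 530 nm, read every 1 °C over 37–99 °C on a real-time PCR cycler. ΔTm = Tm(DNA+ligand) − Tm(DNA).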

A549 = test: Antiproliferative activity against human A549 cells after 48 hrs by MTT assay; assay type: functional, cell-based; conditions: A549, 48 h; summary of the method: as §1
Quadruplex DNA [3] = test: Stabilization of c-myc promoter G-quadruplex DNA Pu27 (unknown origin) in pH 7.4 Tris-HCl buffer by CD spectroscopy; assay type: nucleic-acid assay
Summary of the method: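 Pu27 at 1 µM in 10 mM Tris-HCl pH 7.4, with or without ligand. Annealed at 95 °C for 5 min, cooled to room temperature, stored at 4 °C overnight. CD spectra taken in a 4 mm cuvette over 230–350 nm, three scans averaged, smoothed and buffer-baseline corrected.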

A-375 = test: Antiproliferative activity against human A-375 cells after 48 hrs by MTT assay; assay type: functional, cell-based; conditions: A-375, 48 h; summary of the method: as §1
HCT-116 = test: Antiproliferative activity against human HCT-116 cells after 48 hrs by MTT assay; assay type: functional, cell-based; conditions: HCT-116, 48 h; summary of the method: as §1
SiHa = test: Antiproliferative activity against human SiHa cells after 48 hrs by MTT assay; assay type: functional, cell-based; summary of the method: as §1
Quadruplex DNA [4] = test: Binding affinity to 5'-biotin labeled c-myc promoter G-quadruplex DNA Pu27 (unknown origin) by surface plasmon resonance method; assay type: nucleic-acid assay; summary of the method: as §2
[5] = Stabilization of 5'-FAM/3'-TAMRA labeled c-myc promoter i-motif DNA FPy33T (unknown origin) assessed as change in melting temperature at 1 uM by FRET assay (reference value: 53.2 degreeC)
Summary of the method: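 FRET melting of dual FAM/TAMRA-labelled FPy33T annealed in 1× BPES (30 mM potassium phosphate, 1 mM EDTA, 100 mM KCl), pH 5.5. Final 0.2 µM DNA with or without ligand. Excitation 470 nm, emission 530 nm, read every 1 °C over 37–99 °C. ΔTm taken against DNA alone.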

[6] = Stabilization of 5'-FAM/3'-TAMRA labeled hairpin DNA F10T (unknown origin) assessed as change in melting temperature at 1 uM by FRET assay (reference value: 59.1 degreeC)
dsDNA = test: Binding affinity to 5'-biotin labeled duplex DNA (unknown origin) by surface plasmon resonance method; assay type: nucleic-acid assay; summary of the method: as §2
ssDNA = test: Binding affinity to 5'-biotin labeled single-stranded DNA Py33 (unknown origin) by surface plasmon resonance method; assay type: nucleic-acid assay
[7] = Stabilization of c-myc promoter i-motif DNA Py33 (unknown origin) assessed as decrease in positive peak intensity at pH 5.5 measured at 288 nanometer by CD spectroscopy
Summary of the method: (§3)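 Py33 at 1 µM in 1× BPES pH 5.5 (pH 6.8 random-coil reference), with or without ligand. Annealed at 95 °C for 5 min, cooled, kept at 4 °C overnight. CD spectra in a 4 mm cuvette over 230–350 nm, three scans averaged, buffer-corrected; peaks followed at 288 and 260 nm.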

[8] = Stabilization of c-myc promoter i-motif DNA Py33 (unknown origin) assessed as reduction in appearance of random coil confirmation at pH 5.5 by CD spectroscopy; summary of the method: as §3
[9] = Stabilization of c-myc promoter i-motif DNA Py33 (unknown origin) assessed as decrease in negative peak intensity at pH 5.5 measured at 260 nanometer by CD spectroscopy; summary of the method: as §3
[10] = Drug uptake in human SiHa cells; assay type: ADME, cell-based

SMILES | IC50 (HeLa) [µM] | Kd [1] [µM] | IC50 (Huh-7) [µM] | IC50 (U2OS) [µM] | ΔTm (Quadruplex DNA [2]) [°C] | IC50 (A549) [µM] | Activity (Quadruplex DNA [3]) | IC50 (A-375) [µM] | IC50 (HCT-116) [µM] | IC50 (SiHa) [µM] | Kd (Quadruplex DNA [4]) [µM] | ΔTm [5] [°C] | ΔTm [6] [°C] | Kd (dsDNA) [µM] | Kd (ssDNA) [µM] | Activity [7] | Activity [8] | Activity [9] | Drug uptake [10]
c1ccc2c(NCCOCCOCCNc3c4ccccc4nc4ccccc34)c3ccccc3nc2c1 | 0.24 | 16 | 0.87 | 0.33 | 10.6 | 1.14 | Active | 0.22 | 0.51 | 2.26 | 9.3 | 0.1 | 3.4 | 5.8 | – | – | – | – | –
Cc1ccc2nc3ccccc3c(NCCCCCCNc3c4ccccc4nc4ccc(C)cc34)c2c1 | – | 25.1 | – | – | 10 | – | – | – | – | – | 14.3 | 1.2 | 1.7 | – | – | – | – | – | –
COC(=O)c1ccc2nc3ccc(C)cc3c(NCCCNCCNCCCNc3c4cc(C)ccc4nc4ccc(C(=O)OC)cc34)c2c1 | – | 3.8 | – | – | 8.6 | – | – | – | – | – | 2.9 | 2 | 4.8 | 11.8 | – | – | – | – | –
c1ccc2c(NCCCNc3c4ccccc4nc4ccccc34)c3ccccc3nc2c1 | 2.62 | – | 5.56 | 1.6 | 14 | 1.73 | – | 2.05 | 3.51 | 3.06 | 4.3 | 1.3 | 2.2 | 10.1 | 13.7 | – | – | – | –
Cc1ccc2nc3ccccc3c(NCCCCCNc3c4ccccc4nc4ccc(C)cc34)c2c1 | 1.65 | 14.5 | 3.67 | 1.42 | 11.4 | 0.83 | – | 1.83 | 1.68 | 2.52 | 16.3 | 0.2 | 1.9 | – | 26.1 | – | – | – | –
c1ccc2c(NCCCNCCNCCCNc3c4ccccc4nc4ccccc34)c3ccccc3nc2c1 | 0.27 | 3.8 | 0.19 | 0.38 | 12.5 | 0.28 | – | 0.43 | 0.69 | 2 | 13.8 | 11.8 | 9.8 | 6 | – | Active | Active | Active | –
Cc1ccc2nc3ccc(C)cc3c(NCCCCCNc3c4cc(C)ccc4nc4ccc(C)cc34)c2c1 | 0.66 | – | 2.81 | 1.33 | 11 | 0.72 | – | 0.51 | 0.95 | 1.66 | 7.3 | 1 | 2.7 | 33.6 | 23.7 | – | – | – | –
Cc1ccc2nc3ccc(C)cc3c(NCCCN(C)CCCNc3c4cc(C)ccc4nc4ccc(C)cc34)c2c1 | 0.85 | 10.5 | 0.27 | 0.44 | 15.6 | 0.52 | – | 0.13 | 2.47 | 0.37 | 5.5 | 4.5 | 3.8 | 22.2 | 13.9 | – | – | – | –
COC(=O)c1ccc2nc3ccc(C)cc3c(NCCOCCOCCNc3c4cc(C)ccc4nc4ccc(C(=O)OC)cc34)c2c1 | – | 10.3 | – | – | 14.3 | – | Active | – | – | – | 1.4 | 1 | 2.5 | 12.5 | 2.9 | – | – | – | –
Cc1ccc2nc3ccc(C(=O)NCCCN(C)C)cc3c(NCCOCCOCCNc3c4cc(C)ccc4nc4ccc(C(=O)NCCCN(C)C)cc34)c2c1 | – | 8.5 | – | – | 8.3 | – | – | – | – | – | 3.7 | 27.4 | 2.2 | 17.4 | – | Active | Active | Active | Not Active
Cc1ccc2nc3ccc(C)cc3c(NCCCCCCCNc3c4cc(C)ccc4nc4ccc(C)cc34)c2c1 | – | – | – | – | 15.7 | – | – | – | – | – | 6.1 | 1.4 | 1.8 | 10.7 | 8.8 | – | – | – | –
Cc1ccc2nc3ccc(C)cc3c(NCCCCNc3c4cc(C)ccc4nc4ccc(C)cc34)c2c1 | 1.47 | 16 | 2.68 | 0.55 | 10.4 | 0.47 | – | 1.92 | 2.06 | 3.7 | 2.9 | 9.1 | 0.8 | – | 6.8 | – | – | – | –
c1ccc2c(NCCCCCCCNc3c4ccccc4nc4ccccc34)c3ccccc3nc2c1 | – | – | – | – | 8.8 | – | – | – | – | – | 11.6 | 0.6 | 9.3 | 7.4 | 14.7 | – | – | – | –
Cc1ccc2nc3ccc(C)cc3c(NCCCCCCNc3c4cc(C)ccc4nc4ccc(C)cc34)c2c1 | – | 12.4 | – | – | 16.8 | – | – | – | – | – | 1.1 | 10.1 | 2.7 | – | 4.7 | – | – | – | –
Cc1ccc2nc3ccccc3c(NCCCCCCCNc3c4ccccc4nc4ccc(C)cc34)c2c1 | – | – | – | – | 15.3 | – | – | – | – | – | 10.3 | 3.4 | 3.6 | 24.8 | – | – | – | – | –
Cc1ccc2nc3ccccc3c(NCCCCNc3c4ccccc4nc4ccc(C)cc34)c2c1 | 1.36 | – | 3.29 | 0.79 | 13.9 | 0.32 | – | 0.92 | 0.91 | 2.44 | 1.6 | 0.4 | 2 | – | – | – | – | – | –
Cc1ccc2nc3ccccc3c(NCCCN(C)CCCNc3c4ccccc4nc4ccc(C)cc34)c2c1 | 0.37 | 10.7 | 0.19 | 2.04 | 12.1 | 1.16 | – | 0.23 | 1.95 | 0.49 | 6.9 | 6.4 | 6.2 | 16.4 | 8.91 | – | – | – | –
Cc1ccc2nc3ccccc3c(NCCOCCOCCNc3c4ccccc4nc4ccc(C)cc34)c2c1 | 0.32 | 13 | 2.14 | 2.16 | 14.3 | 0.81 | Active | 1.88 | 0.86 | 2.77 | 5.1 | 0.1 | 3 | 33.2 | 21.6 | – | – | – | –
Cc1ccc2nc3ccc(C)cc3c(NCCCNc3c4cc(C)ccc4nc4ccc(C)cc34)c2c1 | 1.36 | – | 6.2 | 2.94 | 14.1 | 1.71 | – | 2.48 | 6.25 | 3.82 | 9.2 | 2.4 | 0.7 | 35.4 | – | – | – | – | –
CN(CCCNc1c2ccccc2nc2ccccc12)CCCNc1c2ccccc2nc2ccccc12 | 0.34 | 9.1 | 0.8 | 0.13 | 7.7 | 0.35 | – | 0.12 | 0.19 | 2.51 | 18.3 | 7.3 | 10.8 | 8.1 | – | – | – | – | –
